Source: ChEMBL document CHEMBL5329156, “Discovery and development of novel substituted monohydrazides as potent antifungal agents” (RSC Med Chem, 2023)
Converted amounts (≈) assume the structure as drawn.

Key:
Format in all cases: functional
[1] = tested on: Candida albicans; assay: Antifungal activity against Candida albicans ATCC 10231 assessed as fungal growth inhibition by double dilution method
In short: (§1)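 Broth microdilution after CLSI M27-A3/M38-A2 with minor changes. Single colony grown overnight in YPD at 35 °C, 200 rpm. Compound final range 0.06-31.3 µg/mL; incubated 48 h at 35 °C.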

[2] = tested on: Candida albicans; assay: Antifungal activity against Candida albicans ATCC 64124 assessed as fungal growth inhibition by double dilution method
In short: (§2)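 Broth microdilution after CLSI M27-A3/M38-A2 with minor modifications. A single colony was grown overnight in YPD at 35 °C with shaking at 200 rpm. Cells were mixed 1:1 with compound (final 0.06-31.3 µg/mL, from DMSO stocks) and incubated 48 h at 35 °C.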

[3] = tested on: Candida albicans; assay: Antifungal activity against itraconazole/fluconazole susceptible Candida albicans ATCC MYA-2876 assessed as fungal growth inhibition by double dilution method; in short: as §2
[4] = tested on: Candida albicans; assay: Antifungal activity against itraconazole/fluconazole resistant Candida albicans ATCC 90819 assessed as fungal growth inhibition by double dilution method; in short: as §2
[5] = tested on: Candida albicans; assay: Antifungal activity against itraconazole/fluconazole susceptible Candida albicans ATCC MYA-2310 assessed as fungal growth inhibition by double dilution method; in short: as §2
[6] = tested on: Candida albicans; assay: Antifungal activity against itraconazole/fluconazole resistant Candida albicans ATCC MYA-1237 assessed as fungal growth inhibition by double dilution method; in short: as §2
[7] = tested on: Candida albicans; assay: Antifungal activity against itraconazole/fluconazole resistant Candida albicans ATCC MYA-1003 assessed as fungal growth inhibition by double dilution method; in short: as §2
[8] = tested on: Nakaseomyces glabratus; assay: Antifungal activity against Candida glabrata ATCC 2001 assessed as fungal growth inhibition by double dilution method; in short: as §1
[9] = tested on: Pichia kudriavzevii; assay: Antifungal activity against Pichia kudriavzevii ATCC 6258 assessed as fungal growth inhibition by double dilution method; in short: as §1
[10] = tested on: Nakaseomyces glabratus; assay: Antifungal activity against Candida glabrata ATCC 22019 assessed as fungal growth inhibition by double dilution method; in short: as §1
[11] = tested on: [Candida] auris; assay: Antifungal activity against Candida auris AR Bank # 0384 assessed as fungal growth inhibition by double dilution method; conditions: Candidozyma auris; in short: as §1
[12] = tested on: [Candida] auris; assay: Antifungal activity against Candida auris AR Bank # 0390 assessed as fungal growth inhibition by double dilution method; conditions: Candidozyma auris; in short: as §1
[13] = tested on: Cryptococcus neoformans; assay: Antifungal activity against Cryptococcus neoformans ATCC MYA-895 assessed as fungal growth inhibition by double dilution method; in short: as §1
[14] = tested on: Aspergillus terreus; assay: Antifungal activity against Aspergillus terreus ATCC MYA-3633 assessed as fungal growth inhibition by double dilution method
[15] = tested on: Aspergillus fumigatus; assay: Antifungal activity against Aspergillus fumigatus NRRL 163 assessed as fungal growth inhibition by double dilution method
[16] = tested on: Aspergillus flavus; assay: Antifungal activity against Aspergillus flavus ATCC MYA-3631 assessed as fungal growth inhibition by double dilution method
[17] = tested on: Aspergillus nidulans; assay: Antifungal activity against Aspergillus nidulans ATCC 38163 assessed as fungal growth inhibition by double dilution method
[18] = tested on: Aspergillus fumigatus; assay: Antifungal activity against Aspergillus fumigatus NRRL 5109 assessed as fungal growth inhibition by double dilution method
[19] = tested on: Aspergillus fumigatus; assay: Antifungal activity against Aspergillus fumigatus NRRL 6113 assessed as fungal growth inhibition by double dilution method

## O=C(NNc1ccc(F)cc1)c1cccc(F)n1
[1]
  MIC: 0.24 µg/mL (≈ 0.963 µM)
[2]
  MIC: 0.98 µg/mL (≈ 3.93 µM)
[3]
  MIC: 1.95 µg/mL (≈ 7.82 µM)
[4]
  MIC: 1.95 µg/mL (≈ 7.82 µM)
[5]
  MIC: 3.9 µg/mL (≈ 15.6 µM)
[6]
  MIC: 1.95 µg/mL (≈ 7.82 µM)
[7]
  MIC: 0.98 µg/mL (≈ 3.93 µM)
[8]
  MIC: 15.6 µg/mL (≈ 62.6 µM)
[9]
  MIC: 0.49 µg/mL (≈ 1.97 µM)
[10]
  MIC: 3.9 µg/mL (≈ 15.6 µM)
[11]
  MIC: 1.95 µg/mL (≈ 7.82 µM)
[12]
  MIC: 0.98 µg/mL (≈ 3.93 µM)
[13]
  MIC: 0.49 µg/mL (≈ 1.97 µM)
[14]
  MIC: 1.95 µg/mL (≈ 7.82 µM)
[15]
  MIC: 31.3 µg/mL (≈ 126 µM)
[16]
  MIC: 7.8 µg/mL (≈ 31.3 µM)
[17]
  MIC: 0.98 µg/mL (≈ 3.93 µM)
[18]
  MIC: 15.6 µg/mL (≈ 62.6 µM)
[19]
  MIC: 15.6 µg/mL (≈ 62.6 µM)

## O=C(NNc1ccc(F)cc1)c1ncc(F)cc1F
[1]
  MIC: 0.98 µg/mL (≈ 3.67 µM)
[2]
  MIC: 1.95 µg/mL (≈ 7.3 µM)
[3]
  MIC: 1.95 µg/mL (≈ 7.3 µM)
[4]
  MIC: 1.95 µg/mL (≈ 7.3 µM)
[5]
  MIC: 3.9 µg/mL (≈ 14.6 µM)
[6]
  MIC: 1.95 µg/mL (≈ 7.3 µM)
[7]
  MIC: 0.98 µg/mL (≈ 3.67 µM)
[8]
  MIC: 15.6 µg/mL (≈ 58.4 µM)
[9]
  MIC: 0.49 µg/mL (≈ 1.83 µM)
[10]
  MIC: 3.9 µg/mL (≈ 14.6 µM)
[11]
  MIC: 1.95 µg/mL (≈ 7.3 µM)
[12]
  MIC: 0.98 µg/mL (≈ 3.67 µM)
[13]
  MIC: 0.49 µg/mL (≈ 1.83 µM)
[14]
  MIC: 3.9 µg/mL (≈ 14.6 µM)
[15]
  MIC: > 31.3 µg/mL
[16]
  MIC: 7.8 µg/mL (≈ 29.2 µM)
[17]
  MIC: 0.49 µg/mL (≈ 1.83 µM)
[18]
  MIC: > 31.3 µg/mL
[19]
  MIC: > 31.3 µg/mL

## COc1cccc(NNC(=O)c2ccc(F)cn2)c1
[1]
  MIC: 0.24 µg/mL (≈ 0.919 µM)
[2]
  MIC: 0.98 µg/mL (≈ 3.75 µM)
[3]
  MIC: 0.49 µg/mL (≈ 1.88 µM)
[4]
  MIC: 3.9 µg/mL (≈ 14.9 µM)
[5]
  MIC: 1.95 µg/mL (≈ 7.46 µM)
[6]
  MIC: 1.95 µg/mL (≈ 7.46 µM)
[7]
  MIC: 0.98 µg/mL (≈ 3.75 µM)
[8]
  MIC: 15.6 µg/mL (≈ 59.7 µM)
[9]
  MIC: 0.24 µg/mL (≈ 0.919 µM)
[10]
  MIC: 3.9 µg/mL (≈ 14.9 µM)
[11]
  MIC: 1.95 µg/mL (≈ 7.46 µM)
[12]
  MIC: 0.98 µg/mL (≈ 3.75 µM)
[13]
  MIC: 0.24 µg/mL (≈ 0.919 µM)
[14]
  MIC: 3.9 µg/mL (≈ 14.9 µM)
[15]
  MIC: > 31.3 µg/mL
[16]
  MIC: > 31.3 µg/mL
[17]
  MIC: 1.95 µg/mL (≈ 7.46 µM)
[18]
  MIC: > 31.3 µg/mL
[19]
  MIC: > 31.3 µg/mL

## O=C(NNc1cccc(F)c1)c1ccc(Br)cn1
[1]
  MIC: 0.49 µg/mL (≈ 1.58 µM)
[2]
  MIC: 0.49 µg/mL (≈ 1.58 µM)
[3]
  MIC: 1.95 µg/mL (≈ 6.29 µM)
[4]
  MIC: 3.9 µg/mL (≈ 12.6 µM)
[5]
  MIC: 3.9 µg/mL (≈ 12.6 µM)
[6]
  MIC: 3.9 µg/mL (≈ 12.6 µM)
[7]
  MIC: 0.98 µg/mL (≈ 3.16 µM)
[8]
  MIC: > 31.3 µg/mL
[9]
  MIC: 0.24 µg/mL (≈ 0.774 µM)
[10]
  MIC: 7.8 µg/mL (≈ 25.2 µM)
[11]
  MIC: 1.95 µg/mL (≈ 6.29 µM)
[12]
  MIC: 1.95 µg/mL (≈ 6.29 µM)
[13]
  MIC: 0.06 µg/mL (≈ 0.193 µM)
[14]
  MIC: 0.98 µg/mL (≈ 3.16 µM)
[15]
  MIC: > 31.3 µg/mL
[16]
  MIC: 15.6 µg/mL (≈ 50.3 µM)
[17]
  MIC: 1.95 µg/mL (≈ 6.29 µM)
[18]
  MIC: > 31.3 µg/mL
[19]
  MIC: > 31.3 µg/mL

## O=C(NNc1cccc(F)c1)c1ncc(F)cc1F
[1]
  MIC: 0.24 µg/mL (≈ 0.898 µM)
[2]
  MIC: 0.98 µg/mL (≈ 3.67 µM)
[3]
  MIC: 1.95 µg/mL (≈ 7.3 µM)
[4]
  MIC: 3.9 µg/mL (≈ 14.6 µM)
[5]
  MIC: 1.95 µg/mL (≈ 7.3 µM)
[6]
  MIC: 3.9 µg/mL (≈ 14.6 µM)
[7]
  MIC: 1.95 µg/mL (≈ 7.3 µM)
[8]
  MIC: 31.3 µg/mL (≈ 117 µM)
[9]
  MIC: 0.24 µg/mL (≈ 0.898 µM)
[10]
  MIC: 1.95 µg/mL (≈ 7.3 µM)
[11]
  MIC: 1.95 µg/mL (≈ 7.3 µM)
[12]
  MIC: 1.95 µg/mL (≈ 7.3 µM)
[13]
  MIC: ≤ 0.06 µg/mL
[14]
  MIC: 3.9 µg/mL (≈ 14.6 µM)
[15]
  MIC: > 31.3 µg/mL
[16]
  MIC: > 31.3 µg/mL
[17]
  MIC: 0.98 µg/mL (≈ 3.67 µM)
[18]
  MIC: > 31.3 µg/mL
[19]
  MIC: > 31.3 µg/mL

## O=C(NNc1ccc(F)cc1)c1ccc(F)cc1F
[1]
  MIC: 0.49 µg/mL (≈ 1.84 µM)
[2]
  MIC: 7.8 µg/mL (≈ 29.3 µM)
[3]
  MIC: 7.8 µg/mL (≈ 29.3 µM)
[4]
  MIC: 1.95 µg/mL (≈ 7.32 µM)
[5]
  MIC: 3.9 µg/mL (≈ 14.6 µM)
[6]
  MIC: 1.95 µg/mL (≈ 7.32 µM)
[7]
  MIC: 1.95 µg/mL (≈ 7.32 µM)
[8]
  MIC: 7.8 µg/mL (≈ 29.3 µM)
[9]
  MIC: 1.95 µg/mL (≈ 7.32 µM)
[10]
  MIC: 15.6 µg/mL (≈ 58.6 µM)
[11]
  MIC: 1.95 µg/mL (≈ 7.32 µM)
[12]
  MIC: 1.95 µg/mL (≈ 7.32 µM)
[13]
  MIC: 0.49 µg/mL (≈ 1.84 µM)
[14]
  MIC: 3.9 µg/mL (≈ 14.6 µM)
[15]
  MIC: > 31.3 µg/mL
[16]
  MIC: > 31.3 µg/mL
[17]
  MIC: 3.9 µg/mL (≈ 14.6 µM)
[18]
  MIC: > 31.3 µg/mL
[19]
  MIC: > 31.3 µg/mL

## O=C(NNc1cccc(F)c1)c1ccc(F)cn1
[1]
  MIC: 0.49 µg/mL (≈ 1.97 µM)
[2]
  MIC: 0.49 µg/mL (≈ 1.97 µM)
[3]
  MIC: 3.9 µg/mL (≈ 15.6 µM)
[4]
  MIC: 3.9 µg/mL (≈ 15.6 µM)
[5]
  MIC: 3.9 µg/mL (≈ 15.6 µM)
[6]
  MIC: 3.9 µg/mL (≈ 15.6 µM)
[7]
  MIC: 1.95 µg/mL (≈ 7.82 µM)
[8]
  MIC: 31.3 µg/mL (≈ 126 µM)
[9]
  MIC: 0.24 µg/mL (≈ 0.963 µM)
[10]
  MIC: 1.95 µg/mL (≈ 7.82 µM)
[11]
  MIC: 1.95 µg/mL (≈ 7.82 µM)
[12]
  MIC: 1.95 µg/mL (≈ 7.82 µM)
[13]
  MIC: ≤ 0.06 µg/mL
[14]
  MIC: 1.95 µg/mL (≈ 7.82 µM)
[15]
  MIC: > 31.3 µg/mL
[16]
  MIC: 7.8 µg/mL (≈ 31.3 µM)
[17]
  MIC: 0.98 µg/mL (≈ 3.93 µM)
[18]
  MIC: > 31.3 µg/mL
[19]
  MIC: > 31.3 µg/mL
